Experiment [1] addresses B-cell lymphoma 6 protein (Homo sapiens, UniProt P41182, C67R/C84N/C8Q). Nature of the experiment: Inhibition of recombinant human C-terminal GST-tagged BCL6 BTB domain C8Q/C67R/C84N triple mutant expressed in Escherichia coli BL21 (DE3) cells assessed as reduction in SMRT/BTB domain interaction incubated for 1 hr by HTRF assay.
Experiment [2] concerns SUD4. Nature of the experiment: Antiproliferative activity against human SUDHL4 cells assessed as reduction in cell viability incubated for 72 hrs by CCK8 assay. Particulars: SU-DHL-4, 72 h.
Experiment [3] deals with Farage. Nature of the experiment: Antiproliferative activity against human Farage cells assessed as reduction in cell viability incubated for 72 hrs by CCK8 assay.
A further experiment has as its system DOHH-2. As to the kind of experiment: Antiproliferative activity against human DOHH2 cells assessed as reduction in cell viability incubated for 72 hrs by CCK8 assay. Conditions: DOHH-2, 72 h.
The next experiment has as its system OCI-Ly7. Nature of the experiment: Antiproliferative activity against human OCI-LY7 cells assessed as reduction in cell viability incubated for 72 hrs by CCK8 assay. Conditions: OCI-Ly7, 72 h.
The subject of experiment [4] is Toledo. Nature of the experiment: Antiproliferative activity against BCL6-negative human Toledo cells assessed as reduction in cell viability incubated for 72 hrs by CCK8 assay.
A further experiment relates to L02. As to the kind of experiment: Cytotoxicity against human LO2 cells assessed as reduction in cell viability incubated for 72 hrs by CCK8 assay. Conditions: L02, 72 h.
The nature of experiment [5]: Cytotoxicity against HAF cells assessed as reduction in cell viability incubated for 72 hrs by CCK8 assay. Conditions: Homo sapiens.
A further experiment has as its system NCM460. As to the kind of experiment: Cytotoxicity against human NCM460 cells assessed as reduction in cell viability incubated for 72 hrs by CCK8 assay. Conditions: NCM460, 72 h.
Another experiment concerns PNT1A. As to the kind of experiment: Cytotoxicity against human PNT1A cells assessed as reduction in cell viability incubated for 72 hrs by CCK8 assay.
Experiment [6] has as its system SUD4. Nature of the experiment: Induction of apoptosis in human SUDHL4 cells assessed as late apoptotic cells at 0.625 uM incubated for 48 hrs by annexin V-FITC and propidium iodide staining based flow cytometry analysis (reference value: 1.39%). The experiment is classed as functional.
The test system of experiment [7] is SUD4. As to the kind of experiment: Induction of apoptosis in human SUDHL4 cells assessed as late apoptotic cells at 1.25 uM incubated for 48 hrs by annexin V-FITC and propidium iodide staining based flow cytometry analysis (reference value: 1.39%). The experiment is classed as functional.
The subject of experiment [8] is SUD4. As to the kind of experiment: Induction of apoptosis in human SUDHL4 cells assessed as late apoptotic cells at 2.5 uM incubated for 48 hrs by annexin V-FITC and propidium iodide staining based flow cytometry analysis (reference value: 1.39%). The experiment is classed as functional.
Experiment [9] relates to SUD4. Nature of the experiment: Induction of apoptosis in human SUDHL4 cells assessed as early apoptotic cells at 0.625 uM incubated for 48 hrs by annexin V-FITC and propidium iodide staining based flow cytometry analysis (reference value: 2.62%). The experiment is classed as functional.
Experiment [10] relates to SUD4. As to the kind of experiment: Induction of apoptosis in human SUDHL4 cells assessed as early apoptotic cells at 1.25 uM incubated for 48 hrs by annexin V-FITC and propidium iodide staining based flow cytometry analysis (reference value: 2.62%). The experiment is classed as functional.
The subject of experiment [11] is SUD4. As to the kind of experiment: Induction of apoptosis in human SUDHL4 cells assessed as early apoptotic cells at 2.5 uM incubated for 48 hrs by annexin V-FITC and propidium iodide staining based flow cytometry analysis (reference value: 2.62%). The experiment is classed as functional.
Experiment [12] deals with Farage. Nature of the experiment: Antiproliferative activity against human Farage cells transfected with lentivirus expressing BCL6 shRNA assessed as reduction in cell viability at 10 to 80 uM incubated for 72 hrs by CCK8 assay. The experiment is classed as functional, cell-based.
Experiment [13] has as its system Farage. As to the kind of experiment: Antiproliferative activity against human Farage cells transfected with empty vector lentivirus assessed as reduction in cell viability at 10 to 80 uM incubated for 72 hrs by CCK8 assay. The experiment is classed as functional, cell-based. The gist of the method:
(§1)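 Lentivirus made by transfection; supernatant collected at 48 h and 72 h. DLBCL cells infected with virus plus 8 μg/mL polybrene for 48 h, then selected in RPMI 1640 with 2 μg/mL puromycin. Transduced cells seeded at 2 × 10⁴ cells/well and exposed to compound for 72 h. CCK8 added, 1-2 h at 37 °C, absorbance read at 450 nm. Run in triplicate.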

For experiment [14], the system named is Toledo. As to the kind of experiment: Antiproliferative activity against human Toledo cells transfected with empty vector lentivirus assessed as reduction in cell viability up to 20 uM incubated for 72 hrs by CCK8 assay. The experiment is classed as functional, cell-based. Put shortly:
as §1

The test system of experiment [15] is Toledo. Nature of the experiment: Antiproliferative activity against human Toledo cells transfected with lentivirus overexpressing BCL6 assessed as reduction in cell viability up to 20 uM incubated for 72 hrs by CCK8 assay. The experiment is classed as functional, cell-based. The gist of the method: as §1
Experiment [16] concerns SUD4. As to the kind of experiment: Antiproliferative activity against human SUDHL4 cells assessed as living cells and S phase cells at 2.5 uM incubated for 48 hrs by Edu based flow cytometry analysis (reference value: 48.3%).
Experiment [17] concerns SUD4. As to the kind of experiment: Antiproliferative activity against human SUDHL4 cells assessed as living cells and S phase cells at 1.25 uM incubated for 48 hrs by Edu based flow cytometry analysis (reference value: 48.3%).
Experiment [18] deals with SUD4. As to the kind of experiment: Antiproliferative activity against human SUDHL4 cells assessed as living cells and S phase cells at 0.625 uM incubated for 48 hrs by Edu based flow cytometry analysis (reference value: 48.3%).
For experiment [19], the system named is Mus musculus. As to the kind of experiment: In vivo inhibition of GC formation in NP-CGG immunized C57BL/6 mouse assessed as splenic GC B cells (GL7+FAS+B220+) at 50 mg/kg/day, ip for 12 days starting from 2 days after NP-CGG addition by flow cytometry (reference value: 1.97%). The experiment is classed as functional. Details: scale not given: the % may be the effect or the level left.

The species entered for experiment [20] is Mus musculus. Particulars: C57BL/6, 50 mg/kg.
The target in experiment [21] is B-cell lymphoma 6 protein (Homo sapiens, UniProt P41182). Nature of the experiment: Binding affinity to lateral groove of BCL6 BTB domain (unknown origin). Put shortly:
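GST-tagged BCL6 protein was expressed in E. coli BL21(DE3), purified on glutathione Sepharose, dialysed into PBS and used for biolayer interferometry. GST biosensors were hydrated 10 min in kinetics buffer (1× PBS, 0.02% Tween 20), given a 60 s baseline, then loaded with BCL6-GST at 50 ng/mL for 300-600 s. After a second 60 s baseline, sensors were dipped into serially diluted compound.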

The source made the active and inactive calls. No cut-off for these calls is given here.

With `COc1ccc(Nc2nc(N3C[C@@H](C)N[C@@H](C)C3)ncc2F)cc1NC(=O)c1ccc(Br)o1`, the IC50 in [1] was over 20 µM.
The same measure, in the same setting: for `COc1cc(Nc2nc(N3C[C@@H](C)N[C@@H](C)C3)ncc2F)ccc1NC(=O)c1ccc(Br)o1` the value was over 10 µM.
For the compound `O=C1Cc2cc(Nc3nc(NCc4cccnc4)ncc3Cl)ccc2N1`, the IC50 with SUD4 [2] was 24.3 µM; in the experiment with Farage [3] it was 33.5 µM; in the experiment with DOHH-2, 47.6 µM; in the experiment with OCI-Ly7, 33.9 µM; with Toledo [4], 39.5 µM; in the experiment with L02, over 100 µM. For the same compound, the IC50 (in experiment [5]; in the experiment on NCM460; in the experiment with PNT1A) was over 100 µM throughout. The Activity in the experiment on SUD4 [6] is 1.89%; in the experiment on SUD4 [7], 1.97%; in the experiment with SUD4 [8] it was 1.74%; in the experiment with SUD4 [9] it was 3.11%; in the experiment on SUD4 [10], 3.43%; in the experiment on SUD4 [11], 3.15%. Besides, the Activity was determined as 41.2% in the experiment on SUD4 [16], 41.6% with SUD4 [17] and 43.4% in the experiment on SUD4 [18]. Besides, the result in the experiment with Farage [12], in the experiment on Farage [13], in the experiment with Toledo [14] and with Toledo [15] was Active.
For `O=C(O)CCN1C(=O)/C(=C2/C(=O)Nc3ccc(Cl)cc32)SC1=S`, the IC50 is 51.3 µM in the experiment on SUD4 [2]; 33.9 µM in the experiment with Farage [3]; 35.1 µM in the experiment with DOHH-2; 39 µM in the experiment with OCI-Ly7; 65.3 µM in the experiment with Toledo [4]; over 100 µM with L02. In addition, the IC50 (in [5]; in the experiment on NCM460; in the experiment with PNT1A) was over 100 µM throughout. For the same compound, the Activity with SUD4 [6] amounted to 1.81%; in the experiment on SUD4 [7], 1.73%; in the experiment on SUD4 [8], 1.96%; in the experiment with SUD4 [9] it was 2.86%; in the experiment on SUD4 [10], 2.62%; with SUD4 [11], 3.19%. Moreover, the Activity is listed as 0.73% in the experiment with Mus musculus [19], 47.4% in the experiment with SUD4 [16], 45.1% in the experiment on SUD4 [17] and 48.5% in the experiment with SUD4 [18]. Also, the result with Farage [12], in the experiment with Farage [13] and in the experiment with Toledo [15] was Active. Further, the inhibition entry in the experiment filed under Mus musculus [20] was “Active”.
Consider `COc1cc(Nc2nc(N3C[C@@H](C)N[C@@H](C)C3)ncc2F)ccc1NC(=O)c1ccc(Br)s1`, for which, in experiment [1], the IC50 is over 10 µM.
With `O=C(O)CC(C(=O)O)N1C(=O)/C(=C2/C(=O)Nc3ccc(Br)cc32)SC1=S` (stereo not drawn), the affinity in experiment [21], expressed as Kd, was 138 µM.
For the compound `CCCCNc1ncc(F)c(Nc2ccc(OC)c(Cl)c2)n1`, the IC50 in experiment [1] was over 10 µM.
Same read-out and setting: in the case of `COc1ccc(Nc2nc(N3C[C@@H](C)N[C@@H](C)C3)ncc2F)cc1NC(=O)c1ccc(Br)s1` it was over 20 µM; in that of `COc1ccc(Nc2nc(N(CC(C)C)CC(C)C)ncc2F)cc1Cl`, over 10 µM.
Regarding `COc1ccc(Nc2nc(N3C[C@H](C)C[C@H](C)C3)ncc2F)cc1Cl`, the IC50 in experiment [1] was over 10 µM.

(Values after ChEMBL document CHEMBL4376875, “Synthesis and Biological Evaluation of B-Cell Lymphoma 6 Inhibitors of N-Phenyl-4-pyrimidinamine Derivatives Bearing Potent Activities against Tumor Growth” (J Med Chem, 2020).)
